# Experimental data as given in ChEMBL document CHEMBL1145149, “Functionalized pyrrolidines inhibit alpha-mannosidase activity and growth of human glioblastoma and melanoma cells” (J Med Chem, 2005).
# Key:
# [1] = Growth inhibition of glioblastoma cells (LN18) by the compound (100 uM) upon incubation for 24 hours using MTT assay; type: functional, Homo sapiens
# In short: (§1)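 Human glioblastoma cells were kept in DMEM with 4.5 g/L glucose, 5% FCS and antibiotics, then plated for 24-72 h. They were exposed in fresh complete medium for 24, 48 or 72 h to 0, 100, 200 or 300 µM compound, with stocks in methanol/PBS 1:20. MTT at 0.2 mg/mL was present for the final 2 h. Formazan was dissolved in 0.1 N HCl/2-propanol and read at 540 nm. Readings were expressed relative to untreated cells. Triplicate wells.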
# [2] = Growth inhibition of glioblastoma cells (LN18) by the compound (100 uM) upon incubation for 48 hours using MTT assay; type: functional, Homo sapiens; parameters: unit: %; in short: as §1
# [3] = Growth inhibition of glioblastoma cells (LN18) by the compound (100 uM) upon incubation for 72 hours using MTT assay; type: functional, Homo sapiens; parameters: unit: %; in short: as §1
# [4] = Growth inhibition of glioblastoma cells (LN18) by the compound (200 uM) upon incubation for 24 hours using MTT assay; type: functional, Homo sapiens; parameters: unit: %; in short: as §1
# [5] = Growth inhibition of glioblastoma cells (LN18) by the compound (200 uM) upon incubation for 48 hours using MTT assay; type: functional, Homo sapiens; parameters: unit not given here; in short: as §1
# [6] = Growth inhibition of glioblastoma cells (LN18) by the compound (200 uM) upon incubation for 72 hours using MTT assay; type: functional, Homo sapiens; parameters: unit not given here; in short: as §1
# [7] = Growth inhibition of glioblastoma cells (LN18) by the compound (300 uM) upon incubation for 24 hours using MTT assay; type: functional, Homo sapiens; parameters: unit not given here; in short: as §1
# [8] = Growth inhibition of glioblastoma cells (LN18) by the compound (300 uM) upon incubation for 48 hours using MTT assay; type: functional, Homo sapiens; parameters: unit: %; in short: as §1
# [9] = Growth inhibition of glioblastoma cells (LN18) by the compound (300 uM) upon incubation for 72 hours using MTT assay; type: functional, Homo sapiens; parameters: unit not given here; in short: as §1
# [10] = Growth inhibition of glioblastoma cells (LNZ 308) by the compound (100 uM) upon incubation for 24 hours using MTT assay; type: functional, Homo sapiens; in short: as §1
# [11] = Growth inhibition of glioblastoma cells (LNZ 308) by the compound (100 uM) upon incubation for 48 hours using MTT assay; type: functional, Homo sapiens; in short: as §1
# [12] = Growth inhibition of glioblastoma cells (LNZ 308) by the compound (100 uM) upon incubation for 72 hours using MTT assay; type: functional, Homo sapiens; in short: as §1
# [13] = Growth inhibition of glioblastoma cells (LNZ 308) by the compound (200 uM) upon incubation for 24 hours using MTT assay; type: functional, Homo sapiens; in short: as §1
# [14] = Growth inhibition of glioblastoma cells (LNZ 308) by the compound (200 uM) upon incubation for 72 hours using MTT assay; type: functional, Homo sapiens; in short: as §1
# [15] = Growth inhibition of glioblastoma cells (LNZ 308) by the compound (300 uM) upon incubation for 24 hours using MTT assay; type: functional, Homo sapiens; in short: as §1
# [16] = Growth inhibition of glioblastoma cells (LNZ 308) by the compound (300 uM) upon incubation for 48 hours using MTT assay; type: functional, Homo sapiens; in short: as §1
# [17] = Growth inhibition of glioblastoma cells (LNZ 308) by the compound (300 uM) upon incubation for 72 hours using MTT assay; type: functional, Homo sapiens; in short: as §1
# [18] = Growth inhibition of glioblastoma cells (LNZ 308) by the compound (200 uM) upon incubation for 48 hours using MTT assay; type: functional, Homo sapiens; in short: as §1
# [19] = Growth inhibition of glioblastoma cells (LNZ 308 cell) by the compound (100 uM) upon incubation for 24 hours using MTT assay; type: functional, Homo sapiens; parameters: unit not given here; in short: as §1
# [20] = Growth inhibition of glioblastoma cells (LNZ 308 cell) by the compound (100 uM) upon incubation for 48 hours using MTT assay; type: functional, Homo sapiens; parameters: unit not given here; in short: as §1
# [21] = Growth inhibition of glioblastoma cells (LNZ 308 cell) by the compound (100 uM) upon incubation for 72 hours using MTT assay; type: functional, Homo sapiens; parameters: unit not given here; in short: as §1
# [22] = Growth inhibition of glioblastoma cells (LNZ 308 cell) by the compound (200 uM) upon incubation for 24 hours using MTT assay; type: functional, Homo sapiens; parameters: unit: %; in short: as §1
# [23] = Growth inhibition of glioblastoma cells (LNZ 308 cell) by the compound (200 uM) upon incubation for 48 hours using MTT assay; type: functional, Homo sapiens; parameters: unit: %; in short: as §1
# [24] = Growth inhibition of glioblastoma cells (LNZ 308 cell) by the compound (200 uM) upon incubation for 72 hours using MTT assay; type: functional, Homo sapiens; parameters: unit: %; in short: as §1
# [25] = Growth inhibition of glioblastoma cells (LNZ 308 cell) by the compound (300 uM) upon incubation for 24 hours using MTT assay; type: functional, Homo sapiens; parameters: unit not given here; in short: as §1
# [26] = Growth inhibition of glioblastoma cells (LNZ 308 cell) by the compound (300 uM) upon incubation for 48 hours using MTT assay; type: functional, Homo sapiens; parameters: unit: %; in short: as §1
# [27] = Growth inhibition of glioblastoma cells (LNZ 308 cell) by the compound (300 uM) upon incubation for 72 hours using MTT assay; type: functional, Homo sapiens; parameters: unit: %; in short: as §1
# [28] = target: T1, Alpha-mannosidase (Glycine max) (UniProt Q9SEH8); conditions: Prunus dulcis; 1 mM
# T1 sequence (whole entry): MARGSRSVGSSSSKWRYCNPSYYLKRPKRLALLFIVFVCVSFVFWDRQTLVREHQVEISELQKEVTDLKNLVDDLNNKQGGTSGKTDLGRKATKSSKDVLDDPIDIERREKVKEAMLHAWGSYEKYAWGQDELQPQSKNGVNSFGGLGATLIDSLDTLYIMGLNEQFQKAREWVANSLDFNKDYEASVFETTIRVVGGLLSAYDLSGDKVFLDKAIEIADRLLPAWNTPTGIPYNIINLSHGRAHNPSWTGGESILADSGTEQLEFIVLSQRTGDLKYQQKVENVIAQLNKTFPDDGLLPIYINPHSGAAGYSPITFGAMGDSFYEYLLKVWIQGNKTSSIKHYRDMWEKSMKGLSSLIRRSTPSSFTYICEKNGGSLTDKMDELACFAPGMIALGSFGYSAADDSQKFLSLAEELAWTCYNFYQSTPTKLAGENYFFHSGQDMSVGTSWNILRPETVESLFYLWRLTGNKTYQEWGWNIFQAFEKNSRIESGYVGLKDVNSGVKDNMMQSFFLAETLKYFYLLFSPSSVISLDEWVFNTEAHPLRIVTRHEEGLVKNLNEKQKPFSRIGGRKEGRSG
# [29] = Growth inhibition of glioblastoma cells (LN18) by the compound (300 uM) after 24 hr using MTT assay; type: functional, Homo sapiens; in short: as §1
# [30] = Growth inhibition of glioblastoma cells (LN18) by the compound (200 uM) upon incubation for 24 hr using MTT assay; type: functional, Homo sapiens; in short: as §1
# [31] = Growth inhibition of glioblastoma cells (LN18) by the compound (300 uM) upon incubation for 48 hr using MTT assay; type: functional, Homo sapiens; in short: as §1
# [32] = Growth inhibition of glioblastoma cells (LN18) by the compound (300 uM) upon incubation for 72 hr using MTT assay; type: functional, Homo sapiens; in short: as §1
Structure (SMILES),Growth inhibition [1],Growth inhibition [2],Growth inhibition [3],Growth inhibition [4],Growth inhibition [5],Growth inhibition [6],Growth inhibition [7],Growth inhibition [8],Growth inhibition [9],Growth inhibition [13],Growth inhibition [19],Growth inhibition [20],Growth inhibition [21],Growth inhibition [22],Growth inhibition [23],Growth inhibition [24],Growth inhibition [25],Growth inhibition [26],Growth inhibition [27],other results
OC[C@H](NC[C@H]1NC[C@H](O)[C@@H]1O)c1ccccc1,13,16,15,19,26,12,22,23,22,8,,,,,,,,,,Growth inhibition [10]: 0; Growth inhibition [11]: 19; Growth inhibition [12]: 5; Growth inhibition [14]: 13; Growth inhibition [15]: 26; Growth inhibition [16]: 25; Growth inhibition [17]: 22; Growth inhibition [18]: 19
O[C@H]1[C@@H](O)CN[C@@H]1CN[C@@H](COCc1cccc(F)c1)c1ccccc1,,6,12,19,14,41,27,39,76,14,2,6,6,14,29,27,34,56,53,
O=C(NCC(NC[C@H]1NC[C@H](O)[C@@H]1O)c1ccccc1)c1cccc(Br)c1 (some centres not stated),,20,43,30,46,61,52,50,65,20,2,19,43,20,40,52,50,42,59,
O=C(OCC(NC[C@H]1NC[C@H](O)[C@@H]1O)c1ccccc1)c1ccccc1F (some centres not stated),,7,3,17,10,14,26,8,15,,0,6,0,18,15,17,23,18,26,
OC[C@@H](NC[C@H]1NC[C@H](O)[C@@H]1O)c1ccccc1,0,,,17,,,7,,,4,,,,,,,,,,Growth inhibition [10]: 0; Growth inhibition [15]: 28; inhibition [28]: 55%
O=C(OCC(NC[C@H]1NC[C@H](O)[C@@H]1O)c1ccccc1)c1ccc(Br)cc1 (some centres not stated),5,17,31,67,48,68,92,95,97,,11,15,24,60,33,56,87,78,96,
O=C(OCC(NC[C@H]1NC[C@H](O)[C@@H]1O)c1ccccc1)c1ccc(F)cc1 (some centres not stated),,5,4,22,16,14,20,24,31,16,4,10,8,16,18,24,21,17,32,
O=C(OCC(NC[C@H]1NC[C@H](O)[C@@H]1O)c1ccccc1)c1cccc(Br)c1 (some centres not stated),,21,18,,25,24,,,,5,5,17,13,5,23,23,17,31,34,Growth inhibition [29]: 16; Growth inhibition [30]: 10; Growth inhibition [31]: 29; Growth inhibition [32]: 36
